Measurements as given in ChEMBL document CHEMBL1122203, “Potential tumor- or organ-imaging agents. 23. Sterol esters of iopanoic acid” (J Med Chem, 1982).

Experiments:
Rattus norvegicus [1] = test: Evaluated for distribution at 24 hours after intravenous administration in liver of female Sprague Dawley rats; format: ADME, organism-based; conditions: in vivo
Outline: (§1)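 Radioiodinated compound solubilized in Tween (2–3% clear solution) and given intravenously to adult female Sprague-Dawley rats, 200–250 g; 5–30 µCi per animal, 4–5 rats per group. Killed by exsanguination under ether anesthesia; organs blotted, adrenal cortex dissected from medulla, weighed samples gamma-counted (84% efficiency). Expressed as percent administered dose per gram tissue ± SEM.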

Rattus norvegicus [2] = test: Evaluated for distribution at 24 hours after intravenous administration in ovary of female Sprague Dawley rats; format: ADME, organism-based, Female gonad; conditions: in vivo; outline: as §1
Rattus norvegicus [3] = test: Evaluated for distribution at 24 hours after intravenous administration in thyroid of female Sprague Dawley rats; format: ADME, organism-based, Thyroid gland; conditions: in vivo; outline: as §1
Rattus norvegicus [4] = test: Evaluated for distribution at 0.5 hr after intravenous administration in adrenal cortex of female Sprague Dawley rats; format: ADME, organism-based; conditions: in vivo; outline: as §1
Rattus norvegicus [5] = test: Evaluated for distribution at 0.5 hr after intravenous administration in blood of female Sprague Dawley rats; format: ADME, organism-based; conditions: in vivo; outline: as §1
Rattus norvegicus [6] = test: Evaluated for distribution at 0.5 hr after intravenous administration in liver of female Sprague Dawley rats; format: ADME, organism-based; conditions: in vivo; outline: as §1
Rattus norvegicus [7] = test: Evaluated for distribution at 0.5 hr after intravenous administration in ovary of female Sprague Dawley rats; format: ADME, organism-based, Female gonad; conditions: in vivo; outline: as §1
Rattus norvegicus [8] = test: Evaluated for distribution at 0.5 hr after intravenous administration in thyroid of female Sprague Dawley rats; format: ADME, organism-based, Thyroid gland; conditions: in vivo; outline: as §1
Rattus norvegicus [9] = test: Evaluated for distribution at 24 hours after intravenous administration in adrenal cortex of female Sprague Dawley rats; format: ADME, organism-based; conditions: in vivo; outline: as §1
[10] = Percent lipid extracted at 0.5 hr from adrenal […] using CHCl3/CH3OH.; format: ADME, tissue-based
Outline: (§2)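 Same iv dosing of radioiodinated ester in Tween to female Sprague-Dawley rats. At 0.5 or 24 h, plasma, adrenal cortex and liver were extracted with CHCl3/CH3OH. Radioactivity in the lipid extract was counted and reported as percent of tissue radioactivity extractable, ± SE.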

[11] = Percent lipid extracted at 0.5 hr from […] using CHCl3/CH3OH.; format: ADME, cell-free; outline: as §2
[12] = Percent lipid extracted at 0.5 hr from liver using CHCl3/CH3OH.; format: ADME, tissue-based; outline: as §2
[13] = Percent lipid extracted at 24 hours from adrenal cortex using CHCl3/CH3OH.; format: ADME, tissue-based; outline: as §2
[14] = Percent lipid extracted at 24 hours from plasma using CHCl3/CH3OH.; format: ADME, cell-free; outline: as §2
[15] = Percent lipid extracted at 24 hr from liver using CHCl3/CH3OH.; format: ADME, tissue-based; outline: as §2
[16] = Percent parent compound extracted at 0.5 hr from adrenal cortex using CHCl3/CH3OH.; format: ADME, tissue-based
Outline: (§3)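 Lipid extracts from plasma, adrenal cortex and liver taken at 0.5 or 24 h after iv dosing were run on TLC beside unlabeled ester reference (iodine vapor). Eluents were petroleum ether/diethyl ether 7:2 for the cholesteryl ester and benzene/ethyl acetate 9:1 for the others, developed 14.5 cm. Plates were cut into 1-cm strips and counted; parent given as percent of extractable radioactivity.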

[17] = Percent parent compound extracted at 0.5 hr from liver using CHCl3/CH3OH.; format: ADME, tissue-based; outline: as §3
[18] = Percent parent compound extracted at 0.5 hr from plasma using CHCl3/CH3OH.; format: ADME, cell-free; conditions: read-out: Extracted; outline: as §3
[19] = Percent parent compound extracted at 24 hours from adrenal cortex using CHCl3/CH3OH.; format: ADME, tissue-based; outline: as §3
[20] = Percent parent compound extracted at 24 hours from liver using CHCl3/CH3OH.; format: ADME, tissue-based; outline: as §3
[21] = Percent parent compound extracted at 24 hours from plasma using CHCl3/CH3OH.; format: ADME, cell-free; conditions: read-out: Extracted; outline: as §3
Rattus norvegicus [22] = test: Evaluated for distribution at 24 hours after intravenous administration in blood of female Sprague Dawley rats; format: ADME, organism-based; conditions: in vivo; outline: as §1

Compound	Distribution (Rattus norvegicus [1])	Distribution (Rattus norvegicus [2])	Distribution (Rattus norvegicus [3])	Distribution (Rattus norvegicus [4])	Distribution (Rattus norvegicus [5])	Distribution (Rattus norvegicus [6])	Distribution (Rattus norvegicus [7])	Distribution (Rattus norvegicus [8])	Distribution (Rattus norvegicus [9])	Extracted [10]	Extracted [11]	Extracted [12]	Extracted [13]	Extracted [14]	Extracted [15]	Extracted [16]	Extracted [17]	remaining at 0.5 h [18]	Extracted [19]	Extracted [20]	further results
CCC(Cc1c(I)cc(I)c(N)c1I)C(=O)OC1CCC2(C)C(=CCC3C2CCC2(C)C(C(C)CCCC(C)C)CCC32)C1 (stereo unspecified)	6.59%	24.542%	3.571%	4.9%	5.191%	4.035%	5.161%	0.868%	11.029%	83.1%	83.4%	87.2%	92.1%	85.8%	91.2%	96.9%	97.8%	96%	96.9%	97.8%	remaining at 24 h [21]: 96.1%; Distribution (Rattus norvegicus [22]): 0.696%
CCC(Cc1c(I)cc(I)c(N)c1I)C(=O)OC1CCC2(C)C(=CCC3C2CCC2(C)C(C(C)=O)CCC32)C1 (stereo unspecified)	0.386%	1.085%	156.7%	23.083%	1.727%	5.214%	2.126%	0.945%	4.256%	89.5%	86.7%	87.6%	87.3%	60%	76.1%	92.1%	89.2%	91.9%	68.2%	69.1%	remaining at 24 h [21]: 44.6%; Distribution (Rattus norvegicus [22]): 0.039%
CCC(Cc1c(I)cc(I)c(N)c1I)C(=O)OC1CCC2(C)C(=CCC3C4CCC(=O)C4(C)CCC32)C1 (stereo unspecified)	0.108%	1.205%	143.74%	15.38%	1.275%	3.612%	1.886%	1.392%	3.958%	85.5%	63.1%	81.5%	83.4%	64.2%	61.8%	83.4%	61.8%	64.2%	16.8%	42.5%	remaining at 24 h [21]: 38%; Distribution (Rattus norvegicus [22]): 0.085%
